This is an account of results in ChEMBL document CHEMBL1155930, “Novel dimeric aryldiketo containing inhibitors of HIV-1 integrase: effects of the phenyl substituent and the linker orientation” (Bioorg Med Chem, 2008).

The structures appear in SMILES notation.

The target of test [1] is T1, Human immunodeficiency virus type 1 integrase (Human immunodeficiency virus 1, UniProt Q7ZJM1). Put plainly: Inhibition of wild-type HIV1 integrase 3'-processing activity using [32P]-labeled linear oligonucleotide substrate by polyacrylamide gel electrophoresis. The essentials: (§1)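 Wild-type IN (final 200 nM) preincubated with inhibitor for 30 min at 30 °C in buffer containing 50 mM NaCl, 1 mM HEPES pH 7.5, 50 μM EDTA, 50 μM DTT, 10% glycerol, 7.5 mM MnCl2, 0.1 mg/mL BSA, 10 mM 2-mercaptoethanol, 10% DMSO, 25 mM MOPS pH 7.2. Then 20 nM 5'-32P-labeled annealed 21-mer duplex added, 1 h more. Quenched with formamide loading dye. IC50 from log concentration vs percent inhibition.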

The target in test [2] is T1, Human immunodeficiency virus type 1 integrase. Put plainly: Inhibition of wild-type HIV1 integrase strand transfer activity using [32P]-labeled linear oligonucleotide substrate by polyacrylamide gel electrophoresis. The gist of the method: as §1

T1 sequence (Q7ZJM1 whole entry): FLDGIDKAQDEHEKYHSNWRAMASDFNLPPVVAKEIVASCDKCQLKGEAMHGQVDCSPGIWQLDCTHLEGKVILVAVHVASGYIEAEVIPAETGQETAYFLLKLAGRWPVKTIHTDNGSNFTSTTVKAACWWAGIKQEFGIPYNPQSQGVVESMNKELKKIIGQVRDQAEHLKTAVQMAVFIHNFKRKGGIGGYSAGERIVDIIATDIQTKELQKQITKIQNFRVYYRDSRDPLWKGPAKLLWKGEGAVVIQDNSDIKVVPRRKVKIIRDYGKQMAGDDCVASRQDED

By IC50 is commonly meant the concentration that gives 50% inhibition. Higher therefore signals lower potency. Regarding `O=C(CC(=O)c1cccc(OCc2ccccc2)c1)C(=O)N1CCN(C(=O)C(=O)CC(=O)c2cccc(OCc3ccccc3)c2)CC1`, the IC50 in test [1] was found to be 56 µM; in test [2], 1.8 µM.

Regarding `Cc1cc(C(=O)/C=C(\O)C(=O)O)ccc1Cl`, the results for the IC50 in test [1] and in test [2] were 94 µM and 4.7 µM, respectively.

On to `O=C(O)/C(O)=C/C(=O)c1ccccc1Cl`, for which the IC50 was > 100 µM in test [1] and 17 µM in test [2].

Regarding `O=C(O)/C(O)=C/C(=O)c1ccccc1F`, the IC50 in test [1] is > 100 µM; in test [2], 58 µM.

With `COC(=O)/C(O)=C/C(=O)c1ccc(OC)c(OCc2ccccc2)c1`, the IC50 in test [1] is > 100 µM; in test [2], 16 µM.

Turning to `O=C(CC(=O)c1cccc(OCc2ccccc2)c1)C(=O)OC1CCN(C(=O)C(=O)CC(=O)c2cccc(OCc3ccccc3)c2)CC1`, the IC50 in test [1] was found to be 91 µM; in test [2], 3 µM.

As for `O=C(CC(=O)c1cccc(OCc2ccccc2)c1)C(=O)NC1CCC(NC(=O)C(=O)CC(=O)c2cccc(OCc3ccccc3)c2)CC1` (stereo not drawn), the IC50 in test [1] is > 100 µM; in test [2] it was 7 µM.

Turning to `O=C(CC(=O)c1cccc(OCc2ccccc2)c1)C(=O)NC1CCN(C(=O)C(=O)CC(=O)c2cccc(OCc3ccccc3)c2)CC1`, the IC50 in test [1] was 23 µM; in test [2] it was < 0.4 µM.

For `O=C(CC(=O)c1ccc(C(F)(F)F)cc1)C(=O)N1CCN(C(=O)C(=O)CC(=O)c2ccc(C(F)(F)F)cc2)CC1`, the values for the IC50 in test [1] and in test [2] were > 100 µM and 25 µM, respectively.

As for `O=C(O)/C(O)=C/C(=O)c1ccc(C(F)(F)F)cc1`, the results for the IC50 in test [1] and in test [2] were > 100 µM and 33 µM, respectively.

Regarding `COc1ccc(C(=O)/C=C(\O)C(=O)O)cc1OCc1ccccc1`, the concentration for half-maximal inhibition (IC50) in test [1] was 55 µM; in test [2] it was < 0.4 µM.

On to `COC(=O)/C(O)=C/C(=O)c1ccccc1F`, for which the IC50 in test [1] and in test [2] was > 100 µM each time.

As for `O=C(CC(=O)c1ccccc1F)C(=O)NC1CCC(NC(=O)C(=O)CC(=O)c2ccccc2F)CC1` (stereo not drawn), the results for the IC50 in test [1] and in test [2] were > 100 µM and 55 µM, respectively.

Turning to `O=C(CC(=O)c1ccccc1Cl)C(=O)N1CCN(C(=O)C(=O)CC(=O)c2ccccc2Cl)CC1`, the IC50 in test [1] and in test [2] was > 100 µM in each case.

In the case of `O=C(CC(=O)c1ccc(F)cc1)C(=O)NC1CCN(C(=O)C(=O)CC(=O)c2ccc(F)cc2)CC1`, the figures for the IC50 in test [1] and in test [2] were > 100 µM and 88 µM, respectively.

Consider `O=C(CC(=O)c1ccc(F)cc1)C(=O)N1CCN(C(=O)C(=O)CC(=O)c2ccc(F)cc2)CC1`, for which the IC50 in test [1] is > 100 µM; in test [2] it was 29 µM.

Take `COC(=O)/C(O)=C/C(=O)c1cccc(NC(=O)OCc2ccccc2)c1`: the IC50 in test [1] was found to be 99 µM; in test [2], 7 µM.

For `COC(=O)/C(O)=C/C(=O)c1cccc(Cc2ccccc2F)c1`, the IC50 was 26 µM in test [1] and 0.6 µM in test [2].

For the compound `COC(=O)/C(O)=C/C(=O)c1cccc(N(Cc2ccccc2)Cc2ccccc2)c1`, the IC50 in test [1] and in test [2] was > 100 µM each time.

In the case of `O=C(O)/C(O)=C/C(=O)c1ccccc1`, the results for the IC50 in test [1] and in test [2] were > 100 µM and 24.2 µM, respectively.

In the case of `COc1cccc(C(=O)CC(=O)C(=O)NC2CCC(NC(=O)C(=O)CC(=O)c3cccc(OC)c3)CC2)c1` (stereo not drawn), the IC50 was > 100 µM in test [1] and 26 µM in test [2].

As to `COc1cccc(C(=O)CC(=O)C(=O)N2CCN(C(=O)C(=O)CC(=O)c3cccc(OC)c3)CC2)c1`, the IC50 in test [1] was > 100 µM; in test [2] it was 26 µM.

Turning to `O=C(O)/C(O)=C/C(=O)c1ccc([N+](=O)[O-])cc1`, the IC50 was > 100 µM in test [1] and 45 µM in test [2].

Take `COC(=O)/C(O)=C/C(=O)c1ccc(F)cc1`: the IC50 in test [1] and in test [2] was > 100 µM each time.

With `O=C(CC(=O)c1ccc(F)cc1)C(=O)NC1CCC(NC(=O)C(=O)CC(=O)c2ccc(F)cc2)CC1` (stereo not drawn), the IC50 in test [1] was > 100 µM; in test [2], 35.5 µM.

With `O=C(CC(=O)c1ccccc1Cl)C(=O)NC1CCN(C(=O)C(=O)CC(=O)c2ccccc2Cl)CC1`, the IC50 in test [1] is 99 µM; in test [2], 31 µM.

Turning to `COC(=O)/C(O)=C/C(=O)c1cccc(OCc2ccccc2)c1`, the values for the IC50 in test [1] and in test [2] were > 100 µM and 14 µM, respectively.

In the case of `O=C(O)/C(O)=C/C(=O)c1cccc(OCc2ccccc2)c1`, the results for the IC50 in test [1] and in test [2] were 19 µM and < 0.4 µM, respectively.

For `COc1cccc(C(=O)/C=C(\O)C(=O)O)c1`, the IC50 in test [1] is > 100 µM; in test [2], 27 µM.

Turning to `O=C(CC(=O)c1ccc(C(F)(F)F)cc1)C(=O)NC1CCC(NC(=O)C(=O)CC(=O)c2ccc(C(F)(F)F)cc2)CC1` (stereo not drawn), the figures for the IC50 in test [1] and in test [2] were > 100 µM and 41 µM, respectively.

On to `CCCCCC12CCC(C(=O)Nc3cccc(C(=O)CC(=O)C(=O)O)c3)(CC1)CC2`, for which the IC50 in test [1] is > 100 µM; in test [2], 14 µM.

With `COc1cccc(C(=O)CC(=O)C(=O)NC2CCN(C(=O)C(=O)CC(=O)c3cccc(OC)c3)CC2)c1`, the figures for the IC50 in test [1] and in test [2] were > 100 µM and 53 µM, respectively.

Consider `CC(C)(C)OC(=O)N1CCC(NC(=O)/C(O)=C/C(=O)c2ccc(F)cc2)CC1`, for which the IC50 in test [1] was > 100 µM; in test [2], 100 µM.

Take `O=C(CC(=O)c1ccccc1Cl)C(=O)NC1CCC(NC(=O)C(=O)CC(=O)c2ccccc2Cl)CC1` (stereo not drawn): the 50% inhibitory concentration (IC50) in test [1] was determined as 92 µM; in test [2], 30 µM.
